# Data reported in ChEMBL document CHEMBL1129425, “New potent antihyperglycemic agents in db/db mice: synthesis and structure-activity relationship studies of (4-substituted benzyl) (trifluoromethyl)pyrazoles and -pyrazolones” (1996).
# Columns and labels:
# Assay type in all cases: functional
# Mus musculus [1] = assay: Percent change in the plasma glucose concentration of drug-treated db/db mice ([…], perorally) relative to vehicle at the dose 20 mg/kg.; conditions: route oral
# Summary of the method: (§1)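 Oral dosing of db/db mice once daily for 3 days, fed ad libitum. On day 4, food was withdrawn and a fourth dose given, then mice were fasted. After 4 h, mice were anesthetized with halothane and decapitated, and blood was collected into fluoride tubes. Plasma glucose was measured on an autoanalyzer and reported as mean ± SE percent change versus vehicle controls. […]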
# Mus musculus [2] = assay: Percent change in the plasma glucose concentration of drug-treated db/db mice (4-6 mice, perorally) relative to vehicle at the dose 5 mg/kg.; conditions: route oral; summary of the method: as §1
# Mus musculus [3] = assay: Percent change in the plasma glucose concentration of drug -treated db/db mice ([…], perorally) relative to vehicle at the dose 2 mg/kg; conditions: route oral
# Mus musculus [4] = assay: Percent change in the plasma glucose concentration of drug -treated db/db mice (4-6 mice, perorally) relative to vehicle at the dose mg/kg; summary of the method: as §1
# Mus musculus [5] = assay: Percent change in the plasma glucose concentration of drug -treated db/db mice ([…], perorally) relative to vehicle at the dose 0.5 mg/kg; conditions: route oral; summary of the method: as §1
# Mus musculus [6] = organism: Mus musculus; assay: Percent change in the plasma glucose concentration of drug -treated db/db mice ([…], perorally) relative to vehicle (dose not specified)
# Mus musculus [7] = assay: Percent change in the plasma glucose concentration of drug -treated db/db mice ([…], perorally) relative to vehicle at the dose 100 mg/kg; conditions: route oral
# Mus musculus [8] = assay: Percent change in the plasma glucose concentration of drug -treated db/db mice (4-6 mice, perorally) relative to vehicle at the dose 120 mg/kg; conditions: route oral; summary of the method: as §1
# Mus musculus [9] = assay: Concentration required to cause significant reduction in plasma glucose when administered orally in mice.; conditions: po
SMILES,Change (Mus musculus [1]),Change (Mus musculus [2]),also measured
CSc1ccc(Cc2c(C(F)(F)F)n[nH]c2OC(C)C)cc1,-40%,–,–
Oc1[nH]nc(C(F)(F)F)c1Cc1ccc(C(F)(C(F)(F)F)C(F)(F)F)cc1,1%,–,–
CCCCOc1[nH]nc(C(F)(F)F)c1Cc1ccc(CC)cc1,-34%,–,–
Oc1[nH]nc(C(F)(F)F)c1Cc1ccc2ccccc2c1,-45%,–,–
CC(C)(C)c1ccc(Cc2c(C(F)(F)F)n[nH]c2O)cc1,-7%,–,–
CCc1ccc(Cc2c(OC)nn(C)c2C(F)(F)F)cc1,–,-38%,–
CSc1ccc(CC2(C)C(=O)N(C)N=C2C(F)(F)F)cc1 (configuration not stated),6%,–,–
Oc1[nH]nc(C(F)(F)F)c1Cc1ccc(C(F)(F)F)cc1,–,-15%,–
Oc1[nH]nc(C(F)(F)F)c1Cc1ccc(I)cc1,-48%,–,–
CSc1ccc(CC2(C)C(=O)NN=C2C(F)(F)F)cc1 (configuration not stated),-9%,–,–
CC(=O)c1ccc(Cc2c(C(F)(F)F)n[nH]c2O)cc1,–,-19%,–
C[S+]([O-])c1ccc(Cc2c(C(F)(F)F)n[nH]c2O)cc1 (configuration not stated),–,-33%,Change (Mus musculus [3]): -25%
COc1c(Cc2ccc(SC)cc2)c(C(F)(F)F)nn1C,–,-39%,–
CCCCOc1nn(CCCC)c(C(F)(F)F)c1Cc1ccc(CC)cc1,-3%,–,–
CCCCc1ccc(Cc2c(C(F)(F)F)n[nH]c2O)cc1,–,-7%,–
CCCCCCc1ccc(Cc2c(C(F)(F)F)n[nH]c2O)cc1,5%,–,–
CSc1ccc(Cc2c(C(F)(F)F)n(C)[nH]c2=O)cc1,-29%,-7%,–
Oc1[nH]nc(C(F)(F)F)c1Cc1ccc(Cl)cc1,–,-6%,–
C/C(=N\O)c1ccc(Cc2c(C(F)(F)F)n[nH]c2O)cc1,–,-28%,–
CC(O)c1ccc(Cc2c(C(F)(F)F)n[nH]c2O)cc1 (configuration not stated),–,-18%,–
CCSc1ccc(Cc2c(C(F)(F)F)n[nH]c2O)cc1,-38%,-25%,Change (Mus musculus [3]): -23%
Cc1ccc(Cc2c(C(F)(F)F)n[nH]c2O)cc1,-36%,–,–
CC(C)(C)C(=O)c1ccc(Cc2c(C(F)(F)F)n[nH]c2O)cc1,–,–,Change (Mus musculus [4]): -23%

SMILES,Change (Mus musculus [1]),Change (Mus musculus [2]),also measured
CCc1ccc(Cc2c(C(F)(F)F)n[nH]c2O)cc1,–,-39%,Change (Mus musculus [5]): -11%; Change (Mus musculus [3]): -28%
CSc1ccc(Cc2c(C(F)(F)F)[nH]n(Cc3ccccc3)c2=O)cc1,10%,–,–
CSc1ccc(Cc2c(C(F)(F)F)[nH]n(C)c2=O)cc1,–,-11%,Change (Mus musculus [6]): -40%
CS(=O)(=O)c1ccc(Cc2c(C(F)(F)F)n[nH]c2O)cc1,–,2%,–
Oc1[nH]nc(C(F)(F)F)c1Cc1ccccc1,–,–,Change (Mus musculus [7]): -33%
COc1nn(C)c(C(F)(F)F)c1Cc1ccc(SC)cc1,-49%,-41%,Change (Mus musculus [3]): -20%
Oc1[nH]nc(C(F)(F)F)c1Cc1ccc(Br)cc1,-47%,-24%,Change (Mus musculus [3]): -5%
CC(C)Sc1ccc(Cc2c(C(F)(F)F)n[nH]c2O)cc1,-32%,–,–
Oc1[nH]nc(C(F)(F)F)c1Cc1ccc(SC(F)(F)F)cc1,-15%,5%,–
CCNc1ccc(Cc2c(C(F)(F)F)n[nH]c2O)cc1,–,-11%,Change (Mus musculus [8]): -61%
COc1[nH]nc(C(F)(F)F)c1Cc1ccc(SC)cc1,-57%,–,Change (Mus musculus [3]): -16%
Oc1[nH]nc(C(F)(F)F)c1Cc1ccc(F)cc1,-20%,-3%,–
CCOc1c(Cc2ccc(SC)cc2)c(C(F)(F)F)nn1CC,–,-23%,–
CSc1ccc(Cc2c(C(F)(F)F)n(C)n(C)c2=O)cc1,-6%,–,–
CCCCSc1ccc(Cc2c(C(F)(F)F)n[nH]c2O)cc1,-3%,–,–
Oc1[nH]nc(C(F)(F)F)c1Cc1ccc(OC(F)(F)F)cc1,–,-4%,–
CCCc1ccc(Cc2c(C(F)(F)F)n[nH]c2O)cc1,-44%,–,–
CCOc1nn(CC)c(C(F)(F)F)c1Cc1ccc(SC)cc1,–,5%,–
CCc1ccc(Cc2c(C(F)(F)F)n[nH]c2OC)cc1,–,-36%,–
CSc1ccc(Cc2c(C)n[nH]c2O)cc1,-36%,–,Change (Mus musculus [7]): -39%
COc1ccc(Cc2c(C(F)(F)F)n[nH]c2O)cc1,–,-22%,–
CC(C)c1ccc(Cc2c(C(F)(F)F)n[nH]c2O)cc1,–,-17%,–
CSc1ccc(Cc2c(C(F)(F)F)n[nH]c2O)cc1,-57%,-43%,ED50 (Mus musculus [9]): 9.85 mg/kg; Change (Mus musculus [5]): -13%; Change (Mus musculus [7]): -68%; Change (Mus musculus [3]): -29%
